Data taken from ChEMBL document CHEMBL3259611, “Suppression of inflammatory responses by handelin, a guaianolide dimer from Chrysanthemum boreale, via downregulation of NF-κB signaling and pro-inflammatory cytokine production” (J Nat Prod, 2014).
The source made the active and inactive calls. No cut-off for these calls is given here.

How the values were obtained:
RAW264.7 [1] = assay: Inhibition of LPS-induced NFkappaB transcriptional activity in mouse RAW264.7 cells assessed as reduction of phosphorylated IkappaB-alpha level at 40 uM after 30 mins by Western blotting analysis relative to control; assay type: cell-based
Method in brief: (§1)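 Macrophages were exposed to compound for 30 min before LPS stimulation, with proteins extracted 30 min later. Nuclear extracts were prepared in Tris/KCl/NP-40 lysis buffer, then 420 mM NaCl buffer, and the cytosolic fraction was kept for IκB-α. Western blot on PVDF with ECL detection. Tests in triplicate; representative of three separate experiments.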

RAW264.7 [2] = assay: Inhibition of LPS-induced NFkappaB transcriptional activity in mouse RAW264.7 cells assessed as […] at 20 uM after 30 mins by Western blotting analysis relative to control; assay type: cell-based; method in brief: as §1
Rattus norvegicus = assay: Antiinflammatory activity in po dosed rat paw edema model assessed as inhibition of carrageenan-induced serum IL-1beta production administered 30 mins prior to carrageenan challenge measured after 6 hrs by ELISA relative to vehicle-treated control
RAW264.7 [3] = assay: Antiinflammatory activity in mouse RAW264.7 cells assessed as inhibition of LPS-induced PGE2 production administered 1 hr prior to LPS challenge measured after 20 hrs by EIA relative to control; assay type: functional, cell-based
Method in brief: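 RAW 264.7 cells plated at 3 × 10^5 cells/mL, pretreated with compound for 1 h, then stimulated with 1 μg/mL LPS for 20 h. PGE2 in the supernatant was measured by immunoassay kit. Mean ± SD of triplicates.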

JNK1/JNK2 (Mus musculus) = JNK1/JNK2 (Mus musculus) (UniProt Q91Y86+Q9WTU6); assay: Inhibition LPS-induced JNK1/2 phosphorylation at Thr183/[…] in mouse RAW264.7 cells at 20 uM administered 30 mins prior to LPS challenge measured after 30 mins by Western blotting analysis; assay type: cell-based
Sequence of JNK1/JNK2 (Mus musculus) (Q91Y86 whole entry, looked up): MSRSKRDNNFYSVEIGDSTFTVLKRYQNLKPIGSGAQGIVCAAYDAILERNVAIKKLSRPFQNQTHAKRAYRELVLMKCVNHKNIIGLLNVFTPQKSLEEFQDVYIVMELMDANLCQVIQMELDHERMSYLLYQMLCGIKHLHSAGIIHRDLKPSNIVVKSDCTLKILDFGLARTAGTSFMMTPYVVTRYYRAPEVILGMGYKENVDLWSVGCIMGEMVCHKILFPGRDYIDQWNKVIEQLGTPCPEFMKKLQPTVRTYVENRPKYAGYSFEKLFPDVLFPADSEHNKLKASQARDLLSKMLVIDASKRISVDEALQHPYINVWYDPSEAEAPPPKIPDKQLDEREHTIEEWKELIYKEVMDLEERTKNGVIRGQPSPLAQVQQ
Sequence of JNK1/JNK2 (Mus musculus) (Q9WTU6 whole entry, looked up): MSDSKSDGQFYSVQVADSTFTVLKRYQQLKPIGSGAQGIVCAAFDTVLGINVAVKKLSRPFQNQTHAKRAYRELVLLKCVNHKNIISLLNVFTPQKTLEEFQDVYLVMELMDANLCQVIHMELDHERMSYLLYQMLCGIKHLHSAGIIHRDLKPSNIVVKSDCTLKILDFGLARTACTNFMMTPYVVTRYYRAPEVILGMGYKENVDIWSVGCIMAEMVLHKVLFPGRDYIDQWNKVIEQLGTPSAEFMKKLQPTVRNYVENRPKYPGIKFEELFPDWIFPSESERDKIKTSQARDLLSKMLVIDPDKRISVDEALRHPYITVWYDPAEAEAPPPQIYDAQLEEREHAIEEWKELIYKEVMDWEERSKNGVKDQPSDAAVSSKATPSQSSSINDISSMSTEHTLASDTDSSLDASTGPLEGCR
Method in brief: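 RAW 264.7 cells pretreated with compound for 30 min, then stimulated with LPS for 30 min. Protein extracts were Western blotted for phosphorylated ERK and JNK (SDS-PAGE, PVDF, ECL detection).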

RAW264.7 [4] = assay: Antiinflammatory activity in mouse RAW264.7 cells assessed as inhibition of LPS-induced iNOS mRNA expression at 10 uM after 5 hrs by RT-PCR analysis relative to control; assay type: functional
Method in brief: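 RAW 264.7 cells exposed to 1 μg/mL LPS with or without compound for 5 h. Total RNA was analysed by RT-PCR: 25−30 cycles with annealing at 55 °C. Products were separated on 2% agarose gel with SYBR-Safe staining. Experiments in triplicate.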

RAW264.7 [5] = assay: Antiinflammatory activity in mouse RAW264.7 cells assessed as inhibition LPS-induced miR-155 mRNA expression after 8 hrs by RT-PCR analysis; assay type: functional, cell-based
Method in brief: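 LPS-stimulated RAW 264.7 cells, with or without compound, for 8 h. miR-155 measured by TaqMan qRT-PCR on 10 ng RNA, with stem-loop primer RT at 16 °C 30 min, 42 °C 30 min, 85 °C 5 min. Expression given as a ratio to β-actin. Mean ± SD of triplicates.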

[6] = target: Transcription factor p65 (Mus musculus) (UniProt Q04207); assay: Inhibition of LPS-induced NF-kappaB p65 binding to DNA in mouse RAW264.7 cells at 10 to 40 uM after 1.5 hrs by spectrophotometry in presence of wild type oligonucleotide; assay type: cell-based
Sequence of Transcription factor p65 (Mus musculus) (Q04207 whole entry): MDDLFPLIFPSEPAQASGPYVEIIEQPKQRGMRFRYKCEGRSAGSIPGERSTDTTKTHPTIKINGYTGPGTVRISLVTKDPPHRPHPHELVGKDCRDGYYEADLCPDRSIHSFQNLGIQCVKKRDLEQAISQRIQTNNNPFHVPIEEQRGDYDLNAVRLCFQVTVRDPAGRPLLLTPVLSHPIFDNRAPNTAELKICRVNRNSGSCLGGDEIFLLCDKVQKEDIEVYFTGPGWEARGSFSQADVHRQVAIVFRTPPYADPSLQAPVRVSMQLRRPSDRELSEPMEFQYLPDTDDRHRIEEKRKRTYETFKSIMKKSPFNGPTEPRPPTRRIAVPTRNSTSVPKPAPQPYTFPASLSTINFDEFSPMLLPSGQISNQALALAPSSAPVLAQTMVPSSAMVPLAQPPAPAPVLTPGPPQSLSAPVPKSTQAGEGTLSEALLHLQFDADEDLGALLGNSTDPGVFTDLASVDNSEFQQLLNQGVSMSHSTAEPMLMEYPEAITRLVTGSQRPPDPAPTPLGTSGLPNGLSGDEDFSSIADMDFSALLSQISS

RAW264.7 [7] = assay: Inhibition of LPS-induced NFkappaB transcriptional activity in mouse RAW264.7 cells assessed as […] at 40 uM after 30 mins by Western blotting analysis relative to control; assay type: cell-based; method in brief: as §1
[8] = target: MAP kinase p38 (Mus musculus) (UniProt P47811+O08911+Q9WUI1+Q9Z1B7); assay: Inhibition LPS-induced p38 kinase phosphorylation in mouse RAW264.7 cells at 10 to 40 uM administered 30 mins prior to LPS challenge measured after 30 mins by Western blotting analysis; assay type: cell-based
Method in brief: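 RAW 264.7 cells pretreated with compound for 30 min, then stimulated with LPS for an additional 30 min. Lysates resolved by 6−15% SDS-PAGE and blotted to PVDF. Primary antibodies were applied overnight at 4 °C and secondary antibodies for 2 h at room temperature. Detection by ECL. Tests in triplicate; blots representative of three separate experiments.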

Mus musculus [9] = assay: Antiinflammatory activity in ICR mouse ear edema model assessed as inhibition of TPA-induced IL-1beta protein expression in ear tissue at 10 to 20 mg/kg, po administered 30 mins prior to TPA challenge measured after 4 hrs by Western blotting analysis relative to vehicle-treated control; assay type: functional, organism-based
Method in brief: (§2)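 ICR mice (male, 18−20 g, 5 weeks old) dosed orally 30 min before TPA (1.0 μg in 20 μL acetone) was applied to inner and outer surfaces of the right ear. Killed by cervical dislocation after 4 h. Edema taken as the weight of a 5 mm punch biopsy of the right ear over the left. Ear homogenates were Western blotted for iNOS, COX-2 and IL-1β.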

RAW264.7 [10] = assay: Antiinflammatory activity in mouse RAW264.7 cells assessed as inhibition of LPS-induced nitric oxide production at 40 uM administered 30 mins prior to LPS challenge measured after 20 hrs by Griess assay relative to control; assay type: functional
Method in brief: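 RAW 264.7 cells at 3 × 10^5 cells/mL in phenol red-free 10% FBS DMEM, pretreated for 30 min, then given 1 μg/mL LPS for 20 h. Nitrite in the medium was read by Griess reaction at 540 nm against a sodium nitrite standard curve. % inhibition was calculated versus vehicle control, and IC50 by nonlinear regression. Mean ± SD of triplicates.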

[11] = target: Transcription factor p65 (Mus musculus) (UniProt Q04207); assay: Inhibition of LPS-induced NFkappaB P65 protein nuclear translocation in mouse RAW264.7 cells at 40 uM after 30 mins by Western blotting analysis relative to control; assay type: cell-based; method in brief: as §1
Mus musculus [12] = assay: Antiinflammatory activity in ICR mouse ear edema model assessed as inhibition of TPA-induced iNOS protein expression in ear tissue at 10 to 20 mg/kg, po administered 30 mins prior to TPA challenge measured after 4 hrs by Western blotting analysis relative to vehicle-treated control; assay type: functional, organism-based; method in brief: as §2
RAW264.7 [13] = assay: Inhibition of LPS-induced NFkappaB transcriptional activity in mouse RAW264.7 cells assessed as reduction of phosphorylated IkappaB-alpha level at 20 uM after 30 mins by Western blotting analysis relative to control; assay type: cell-based; method in brief: as §1

Compound: C=C1C(=O)O[C@@H]2[C@@H]3[C@@]4(C=C[C@@]3(C)[C@]3(C4)C(=O)O[C@@H]4[C@H]5C(C)=CC[C@H]5[C@](C)(O)C[C@H](OC(C)=O)[C@H]43)[C@](C)(O)CC[C@@H]12
- fold change (FC) (RAW264.7 [1]): 0.44
- fold change (FC) (RAW264.7 [2]): 1.85
- inhibition (Rattus norvegicus): Dose-dependent effect
- IC50 (RAW264.7 [3]): 14.3 µM
- inhibition (RAW264.7 [3]): Dose-dependent effect
- fold change (FC) (JNK1/JNK2 (Mus musculus)): 0.54
- fold change (FC) (RAW264.7 [4]): 0.74
- inhibition (RAW264.7 [5]): Active
- inhibition [6]: inactive
- fold change (FC) (RAW264.7 [7]): 1.83
- inhibition [8]: inactive
- inhibition (Mus musculus [9]): Active
- inhibition (INH) (RAW264.7 [10]): 98%
- fold change (FC) [11]: 0.49
- inhibition (Mus musculus [12]): Active
- fold change (FC) (RAW264.7 [13]): 0.55
